Assay outcomes: PubChem, several laboratories
NF-kB neuron act – NF-kB expression increase, human neuronal cells | fold change at 12.5 µM | AID 1239 | NF-kB reporter expression; hits give high values | 1.6% of 190,000 active; in the data active = fold change above about 3.3
APP 5'UTR act – activates APP 5'UTR luciferase reporter; SH-SY5Y APP 5'UTR luciferase reporter, luminescence; zero percent = DMSO vehicle wells; activation, % at 2 µM; 1% of 190,000 active;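 active = activation above a set limit, based on mean plus 3 SD of controls, cut at about 140% in these data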
STAT3 activator – increases IL-6 driven STAT3 reporter signal. U3A cells, IL-6 STAT3-luciferase reporter, luminescence; 100% = signal with IL-6 EC80 alone. activation (% of control), % at 5.6 µM. 0.91% of 190,000 active;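 active = activation above the screen-wide mean of compound activation plus 3 SD, cut at about 130% in these data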
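Material: STAT3-luciferase reporter U3A cells; Probe or stimulus: IL-6 (33 ng/mL); Incubation: compound pre-incubation 1 h before IL-6, then 6 h stimulation at 37 °C; Technique: luminescence from STAT3-driven luciferase reporter; Evaluation: % activation versus median of IL-6-stimulated wells; Controls: IL-6-only high control.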
STAT1 act – STAT1 signaling activation; NIH 3T3 STAT1-luciferase reporter, IFN-gamma, luminescence; 100% = IFN-gamma alone, no compound; activation (% of control), % at 5.5 µM; 2.6% of 200,000 active; AID 932;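 active = activation above the screen-wide mean activation plus 3 SD, cut at about 130% in these data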
STAT3 blocker – reduces IL-6 driven STAT3 reporter signal; U3A cells, IL-6 STAT3-luciferase reporter, luminescence; host cell line lacks STAT1; inhibition, % at 5.5 µM; 0.89% of 190,000 active;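 active = inhibition above the mean inhibition across all screened compounds plus 3 SD, cut at about 44% in these data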
STAT1 blocker – inhibitors of IFN-gamma induced STAT1 signaling; inhibition, % at 5.5 µM; AID 920; 0.35% of 200,000 active; NIH 3T3 STAT1-luciferase reporter, luminescence;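 active = inhibition above a set limit, the mean inhibition across all tested compounds plus 3 SD, cut at about 34% in these data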
Each line names hits and unclear results; the compound was inactive in the other large screens. Rows were chosen to be rich in hits. Some 4.9% of all compounds tested hit in one or more screens of this group.

Cn1c(CNc2nc3ccccc3n2CCN2CCCCC2)nc2ccccc21	none
COc1ccc(OCC(=O)Nc2ccccc2O)cc1	NF-kB neuron act 5.5
Cc1ccccc1NC(=O)C1Cc2ccccc2C(=O)O1 (configuration not stated)	NF-kB neuron act 3.32
CCO[C@@H]1OC(C(N)=O)=C[C@H](c2ccccc2)[C@H]1CCCO	none (no result: STAT3 activator, STAT3 blocker)
CN(C)/C=C1/C(=O)N(c2ccc([N+](=O)[O-])cc2)N=C1c1ccccc1	STAT1 act 144
COc1ccc(C(=O)Nc2scc(-c3ccc(Cl)cc3Cl)c2C(N)=O)cc1	STAT1 act 148.5
Cc1ccc(C2=NN=C(NC(=O)C(F)(F)F)SC2)cc1	NF-kB neuron act 4.3
O=C(N/N=C1\CCc2ccccc21)c1ccccc1Cl	STAT1 act 131
Nc1nc(CSc2ncccn2)nc(Nc2ccccc2)n1	STAT1 act 134.1
O=C1Nc2ccccc2/C1=C/C(=O)c1cccs1	STAT3 activator 134
Cc1ccc(NC(=S)c2nc3ccccc3s2)cc1	APP 5'UTR act 168, STAT1 act 134
O=C(c1ccc(Sc2cccc(Cl)c2)c([N+](=O)[O-])c1)N1CCN(c2ccccn2)CC1	none
CCc1ccc2oc(-c3ccc(OC)cc3)cc(=Nc3c(C)n(C)n(-c4ccccc4)c3=O)c2c1	APP 5'UTR act 173
O=C(N/N=C/c1cccc(O)c1)c1ccc(COc2cccc3cccnc23)cc1	none
O=C(Nc1ccc2c(c1)OCO2)Nc1ccccn1	STAT1 act 148
Cc1ccc(-c2cc3ncc(C#N)c(N)n3n2)cc1	STAT1 act 130
Cc1ccccc1NC(=O)N1CCCC(c2nc(-c3ccc(C(C)C)cc3)no2)C1 (configuration not stated)	STAT1 act 135
CCCCCCc1nc2ccccc2c(=O)n1NC(=O)c1c(O)c2cccc3c2n(c1=O)CCC3	none
CCN(CC)CCCN1C(=O)CSC1c1ccc([N+](=O)[O-])cc1 (configuration not stated)	none
Cc1noc(C(=O)Nc2ccc3c(c2)OCO3)c1Cl	none
O=C(Nc1ccc2c(c1)OCO2)c1ccc(Cl)s1	NF-kB neuron act 9.8, APP 5'UTR act 184, STAT1 act 130
Cc1ccc2nc(NC(=O)COC(=O)c3ccco3)sc2c1	none
COC(=O)/C=c1/sc2n(c1=O)CCN=2	none
O=C(Cc1ccccc1)NCc1ccncc1	none
COc1ccc(OC)c(CNCCNC(=O)c2ccco2)c1	none
CCOC(=O)c1ccc(NC(=O)Cn2c(-c3nonc3N)nc3ccccc32)cc1	none
Cc1ccc(C(=O)Nc2ccc(Br)c(C(F)(F)F)c2)cc1	STAT1 act 143
Cc1ccc(C)c(-c2nc3cc(N)ccc3o2)c1	none
Cc1cc(-c2ccc(C(=O)O)s2)cnc1N	STAT1 act 128.9
Clc1ccc(/C=N/NC2=Nc3cccc4cccc2c34)cc1	STAT1 act 135.4
CC1(C)CC(NC(=S)Nc2ccc(S(N)(=O)=O)cc2)CC(C)(C)N1	none
CN(c1nc(-c2ccc(Br)cc2)cs1)C1CCS(=O)(=O)C1 (configuration not stated)	STAT1 act 130
CCCC(=O)n1nc(-c2cccnc2)nc1NCc1ccccc1	none
Cc1ccc(/C=N/c2sc3c(c2C#N)CCCCC3)o1	STAT1 act 138.7
COc1ccc(NC(=O)c2ccco2)c([N+](=O)[O-])c1	STAT1 act 137.8
COc1ccc(-c2cc3ncc(C(C)=O)c(C)n3n2)cc1	APP 5'UTR act 141, STAT1 act 135
O=c1c2c3c(sc2ncn1/N=C/c1cccnc1)CCCC3	STAT1 act 139
COc1ccc(NC(=O)c2cc(-c3ccco3)on2)cc1	STAT1 act 149
CC1CCCC(C)N1C(=O)CSc1nnc(-c2cccs2)o1 (configuration not stated)	STAT1 act 147
COc1ccc(NC(=O)/C(C#N)=C\C=C\c2ccco2)cc1	none
CCCNC(=O)c1ccc(CN2CCOCC2)cc1	none
N/C(=N\OC(=O)/C=C/c1ccc(Br)cc1)c1ccccn1	NF-kB neuron act 3.9, APP 5'UTR act 188
CSc1cccc(NC(=O)/C=C/c2ccccc2)c1	STAT1 act 133.2
Cc1cc(NC(=O)C2C3C(=O)N(CC4CCCO4)C(C(=O)NCc4ccccc4)C34C=CC2(C)O4)no1 (configuration not stated)	none
Cc1cc(Br)cc(C)c1OCCCCN(C)C	none
O=C(C(=O)N1CCN(c2cccc(Cl)c2)CC1)c1c[nH]c2ccccc12	none
Cc1nc2cc(NC(=O)NCCC3=CCCCC3)ccc2o1	STAT1 act 132
CCC(=O)N1CCN(c2ccc(NC(=O)c3ccc([N+](=O)[O-])o3)cc2Cl)CC1	STAT1 act 130
Nc1cccn2c(-c3ccc(Cl)cc3)cnc12	NF-kB neuron act 8.5, APP 5'UTR act 138
CCC(=O)NC(c1ccccc1OC)c1ccc2cccnc2c1O (configuration not stated)	NF-kB neuron act 6.9
CCN(CC)C(=O)Nc1cnc2ccccc2c1	none
O=C(NCCc1ccccc1)c1cccs1	STAT1 act 142
COc1ccccc1CN=C1Nc2ccccc2CS1	none
COC(=O)c1oc2ccc(OC)cc2c1N	none
Cc1csc(NC(=O)c2ccc(C)o2)n1	none
CN(C)CCNC(=O)/C=C/c1cn(-c2ccccc2)nc1-c1cc2ccccc2oc1=O	none
O=C(NCc1n[nH]c(=S)n1-c1ccc([N+](=O)[O-])cc1)c1ccc(S(=O)(=O)N2CCOCC2)cc1	none
O=C1CCC(=O)N1CC(=O)N(c1ccccc1)c1ccccc1	none
CN1CCc2c(sc3c2C(=O)NC(c2ccccn2)N3)C1 (configuration not stated)	none
COc1ccc(NS(=O)(=O)c2ccc3nc(COc4ccc(C#N)cc4)[nH]c3c2)cc1	none
O=C(/C=C/c1cccs1)N1CCCCC1	STAT1 act 130
CS(=O)(=O)N1CCC(C(=O)Nc2cccc([N+](=O)[O-])c2)CC1	none
COc1ccc(C(=O)OCCc2ccc(O)cc2)cc1	NF-kB neuron act 6.7, STAT1 act 148
O/N=C/C1=C(Cl)c2ccccc2CC1	none
CCn1ncc(NC(=S)NCCc2ccccc2)c1C(N)=O	none
CCCCc1ccc(NC(=S)NCCc2ccc(S(N)(=O)=O)cc2)cc1	none
O=C(NCC1CCCO1)c1sc2ccccc2c1Cl (configuration not stated)	STAT1 act 132
COc1ccc(C(=O)Oc2c(CN3CCOCC3)cc(Cl)c3cccnc23)cc1	NF-kB neuron act 28
CC(=O)c1ccc(Nc2cnn(C34CC5CC(CC(CC(=O)O)(C5)C3)C4)c(=O)c2Cl)cc1	none
O=C(Nc1ccc2c(c1)OCCO2)c1ccc(CN2CCOCC2)cc1	none
Cc1ccc(C(=O)Nc2ccc([N+](=O)[O-])cn2)o1	none
Cc1ccc2nc(-c3ccc(NC(=O)C(C)N4C(=O)c5ccccc5C4=O)cc3)sc2c1 (configuration not stated)	STAT1 act 141
CO/N=C(\C(=O)O)c1csc(NN=C(C)C)n1	none
CCC(=O)c1ccc(OCC(O)Cn2nnc3ccccc32)cc1 (configuration not stated)	none
Clc1ccccc1/C=N/NC1=Nc2cccc3cccc1c23	APP 5'UTR act 171, STAT3 activator 159, STAT1 act 180
